≈ marks a conversion by molar mass, not a printed value.
Tests used:
Assay type in all cases: functional
[1] = test system: Enterococcus faecalis; experiment: Antibacterial activity against vancomycin-resistant Enterococcus faecalis after 18 to 20 hrs by agar dilution method
In short: (§1)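 Agar dilution MIC on test agar. Bacteria grown overnight in tryptosoy broth, diluted in the same broth to about 10⁶ cells/mL, then applied with an inoculating device onto agar holding serial twofold dilutions of compound. Plates incubated at 37 °C for 18–20 h. MIC taken as the lowest concentration visibly inhibiting growth, in µg/ml.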

[2] = test system: Haemophilus influenzae; experiment: Antibacterial activity against Haemophilus influenzae after 18 to 20 hrs by agar dilution method
In short: (§2)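 Agar dilution: bacteria grown overnight in tryptosoy broth and diluted in the same broth to about 10⁶ cells/mL. A multipoint inoculating device spotted them onto test agar carrying serial twofold dilutions of compound. Plates were held at 37 °C for 18–20 h. MIC (µg/ml) was read as the lowest concentration giving visible inhibition of growth.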

[3] = test system: Enterococcus faecalis; experiment: Antibacterial activity against Enterococcus faecalis C474 after 18 to 20 hrs by agar dilution method; in short: as §2
[4] = test system: Enterococcus faecium; experiment: Antibacterial activity against vancomycin-resistant Enterococcus faecium after 18 to 20 hrs by agar dilution method; in short: as §1
[5] = test system: Streptococcus agalactiae; experiment: Antibacterial activity against Streptococcus agalactiae ATCC 2901 after 18 to 20 hrs by agar dilution method; in short: as §2
[6] = test system: Enterococcus; experiment: Antibacterial activity against vancomycin-resistant Enterococcus 6 after 18 to 20 hrs by agar dilution method; in short: as §1
[7] = test system: Enterococcus faecium; experiment: Antibacterial activity against Enterococcus faecium C803 after 18 to 20 hrs by agar dilution method; in short: as §1
[8] = test system: Streptococcus pneumoniae; experiment: Antibacterial activity against Streptococcus pneumoniae C402 after 18 to 20 hrs by agar dilution method; in short: as §2
[9] = test system: Enterococcus; experiment: Antibacterial activity against vancomycin-resistant Enterococcus 1 after 18 to 20 hrs by agar dilution method; in short: as §1
[10] = test system: Staphylococcus aureus; experiment: Antibacterial activity against Staphylococcus aureus C463 after 18 to 20 hrs by agar dilution method; in short: as §1
[11] = test system: Enterococcus; experiment: Antibacterial activity against vancomycin-resistant Enterococcus 2 after 18 to 20 hrs by agar dilution method; in short: as §1
[12] = test system: Enterococcus; experiment: Antibacterial activity against vancomycin-resistant Enterococcus 5 after 18 to 20 hrs by agar dilution method; in short: as §1
[13] = test system: Staphylococcus aureus; experiment: Antibacterial activity against methicillin-resistant Staphylococcus aureus after 18 to 20 hrs by agar dilution method; in short: as §1
[14] = test system: Enterococcus; experiment: Antibacterial activity against vancomycin-resistant Enterococcus 4 after 18 to 20 hrs by agar dilution method; in short: as §1
[15] = test system: Staphylococcus; experiment: Antibacterial activity against Coagulase negative Staphylococcus after 18 to 20 hrs by agar dilution method; in short: as §2
[16] = test system: Enterococcus; experiment: Antibacterial activity against vancomycin-resistant Enterococcus 3 after 18 to 20 hrs by agar dilution method; in short: as §1
[17] = test system: Streptococcus pyogenes; experiment: Antibacterial activity against Streptococcus pyogenes ATCC 8736 after 18 to 20 hrs by agar dilution method; in short: as §2

SMILES	MIC [1] [µg/mL]	MIC [2] [µg/mL]	MIC [3] [µg/mL]	MIC [4] [µg/mL]	MIC [5] [µg/mL]	MIC [6] [µg/mL]	MIC [7] [µg/mL]	MIC [8] [µg/mL]	MIC [9] [µg/mL]	MIC [10] [µg/mL]	MIC [11] [µg/mL]	MIC [12] [µg/mL]	MIC [13] [µg/mL]	MIC [14] [µg/mL]	MIC [15] [µg/mL]	MIC [16] [µg/mL]	MIC [17] [µg/mL]
CC(=O)NC[C@H]1CN(c2ccc(N3CC(F)C4(CC4)C3)c(F)c2)C(=O)O1 (stereo not given in full)	1.56 (≈ 4.27 µM)	0.39 (≈ 1.07 µM)	1.56 (≈ 4.27 µM)	1.56 (≈ 4.27 µM)	0.78 (≈ 2.13 µM)	1.56 (≈ 4.27 µM)	0.78 (≈ 2.13 µM)	1.56 (≈ 4.27 µM)	1.56 (≈ 4.27 µM)	3.12 (≈ 8.54 µM)	1.56 (≈ 4.27 µM)	0.78 (≈ 2.13 µM)	0.78 (≈ 2.13 µM)	0.78 (≈ 2.13 µM)	3.12 (≈ 8.54 µM)	3.12 (≈ 8.54 µM)	1.56 (≈ 4.27 µM)
CCO/N=C1\CN(c2ccc(N3C[C@H](CNC(C)=O)OC3=O)cc2F)CC12CC2	12.5 (≈ 30.9 µM)	12.5 (≈ 30.9 µM)	25 (≈ 61.8 µM)	12.5 (≈ 30.9 µM)	12.5 (≈ 30.9 µM)	6.25 (≈ 15.5 µM)	12.5 (≈ 30.9 µM)	12.5 (≈ 30.9 µM)	12.5 (≈ 30.9 µM)	12.5 (≈ 30.9 µM)	6.25 (≈ 15.5 µM)	6.25 (≈ 15.5 µM)	12.5 (≈ 30.9 µM)	12.5 (≈ 30.9 µM)	12.5 (≈ 30.9 µM)	6.25 (≈ 15.5 µM)	12.5 (≈ 30.9 µM)
CC(=O)NC[C@H]1CN(c2ccc(N3CCOCC3)c(F)c2)C(=O)O1 [LINEZOLID]	1.56 (≈ 4.62 µM)	1.56 (≈ 4.62 µM)	1.56 (≈ 4.62 µM)	1.56 (≈ 4.62 µM)	1.56 (≈ 4.62 µM)	1.56 (≈ 4.62 µM)	1.56 (≈ 4.62 µM)	0.78 (≈ 2.31 µM)	1.56 (≈ 4.62 µM)	3.12 (≈ 9.25 µM)	1.56 (≈ 4.62 µM)	1.56 (≈ 4.62 µM)	1.56 (≈ 4.62 µM)	1.56 (≈ 4.62 µM)	3.12 (≈ 9.25 µM)	1.56 (≈ 4.62 µM)	1.56 (≈ 4.62 µM)
CC(=O)NC[C@H]1CN(c2ccc(N3CC(=O)C4(CC4)C3)c(F)c2)C(=O)O1	1.56 (≈ 4.32 µM)	1.56 (≈ 4.32 µM)	6.25 (≈ 17.3 µM)	1.56 (≈ 4.32 µM)	1.56 (≈ 4.32 µM)	1.56 (≈ 4.32 µM)	1.56 (≈ 4.32 µM)	0.78 (≈ 2.16 µM)	3.12 (≈ 8.63 µM)	3.12 (≈ 8.63 µM)	1.56 (≈ 4.32 µM)	3.12 (≈ 8.63 µM)	3.12 (≈ 8.63 µM)	3.12 (≈ 8.63 µM)	3.12 (≈ 8.63 µM)	1.56 (≈ 4.32 µM)	3.12 (≈ 8.63 µM)
CO/N=C1\CN(c2ccc(N3C[C@H](CNC(C)=O)OC3=O)cc2F)CC12CC2	6.25 (≈ 16 µM)	6.25 (≈ 16 µM)	12.5 (≈ 32 µM)	6.25 (≈ 16 µM)	6.25 (≈ 16 µM)	6.25 (≈ 16 µM)	6.25 (≈ 16 µM)	3.12 (≈ 7.99 µM)	6.25 (≈ 16 µM)	6.25 (≈ 16 µM)	3.12 (≈ 7.99 µM)	6.25 (≈ 16 µM)	6.25 (≈ 16 µM)	6.25 (≈ 16 µM)	12.5 (≈ 32 µM)	6.25 (≈ 16 µM)	6.25 (≈ 16 µM)
CC(=O)NC[C@H]1CN(c2ccc(N3C/C(=N\O)C4(CC4)C3)c(F)c2)C(=O)O1	12.5 (≈ 33.2 µM)	12.5 (≈ 33.2 µM)	25 (≈ 66.4 µM)	12.5 (≈ 33.2 µM)	6.25 (≈ 16.6 µM)	12.5 (≈ 33.2 µM)	12.5 (≈ 33.2 µM)	12.5 (≈ 33.2 µM)	12.5 (≈ 33.2 µM)	12.5 (≈ 33.2 µM)	6.25 (≈ 16.6 µM)	6.25 (≈ 16.6 µM)	12.5 (≈ 33.2 µM)	6.25 (≈ 16.6 µM)	25 (≈ 66.4 µM)	6.25 (≈ 16.6 µM)	6.25 (≈ 16.6 µM)
CC(=O)NC[C@H]1CN(c2ccc(N3C/C(=N\N)C4(CC4)C3)c(F)c2)C(=O)O1	50 (≈ 133 µM)	25 (≈ 66.6 µM)	25 (≈ 66.6 µM)	25 (≈ 66.6 µM)	25 (≈ 66.6 µM)	25 (≈ 66.6 µM)	25 (≈ 66.6 µM)	25 (≈ 66.6 µM)	12.5 (≈ 33.3 µM)	25 (≈ 66.6 µM)	25 (≈ 66.6 µM)	12.5 (≈ 33.3 µM)	25 (≈ 66.6 µM)	25 (≈ 66.6 µM)	12.5 (≈ 33.3 µM)	12.5 (≈ 33.3 µM)	12.5 (≈ 33.3 µM)
CCCO/N=C1\CN(c2ccc(N3C[C@H](CNC(C)=O)OC3=O)cc2F)CC12CC2	25 (≈ 59.7 µM)	25 (≈ 59.7 µM)	25 (≈ 59.7 µM)	12.5 (≈ 29.9 µM)	12.5 (≈ 29.9 µM)	12.5 (≈ 29.9 µM)	12.5 (≈ 29.9 µM)	12.5 (≈ 29.9 µM)	12.5 (≈ 29.9 µM)	25 (≈ 59.7 µM)	12.5 (≈ 29.9 µM)	12.5 (≈ 29.9 µM)	12.5 (≈ 29.9 µM)	12.5 (≈ 29.9 µM)	12.5 (≈ 29.9 µM)	12.5 (≈ 29.9 µM)	12.5 (≈ 29.9 µM)
CC(=O)NC[C@H]1CN(c2ccc(N3CC(N)C4(CC4)C3)c(F)c2)C(=O)O1 (stereo not given in full)	12.5 (≈ 34.5 µM)	6.25 (≈ 17.2 µM)	6.25 (≈ 17.2 µM)	6.25 (≈ 17.2 µM)	6.25 (≈ 17.2 µM)	12.5 (≈ 34.5 µM)	6.25 (≈ 17.2 µM)	6.25 (≈ 17.2 µM)	12.5 (≈ 34.5 µM)	6.25 (≈ 17.2 µM)	6.25 (≈ 17.2 µM)	6.25 (≈ 17.2 µM)	6.25 (≈ 17.2 µM)	6.25 (≈ 17.2 µM)	6.25 (≈ 17.2 µM)	6.25 (≈ 17.2 µM)	6.25 (≈ 17.2 µM)
CC(=O)NC[C@H]1CN(c2ccc(N3CC(O)C4(CC4)C3)c(F)c2)C(=O)O1 (stereo not given in full)	6.25 (≈ 17.2 µM)	6.25 (≈ 17.2 µM)	12.5 (≈ 34.4 µM)	6.25 (≈ 17.2 µM)	6.25 (≈ 17.2 µM)	3.12 (≈ 8.59 µM)	6.25 (≈ 17.2 µM)	3.12 (≈ 8.59 µM)	3.12 (≈ 8.59 µM)	12.5 (≈ 34.4 µM)	6.25 (≈ 17.2 µM)	6.25 (≈ 17.2 µM)	6.25 (≈ 17.2 µM)	6.25 (≈ 17.2 µM)	12.5 (≈ 34.4 µM)	6.25 (≈ 17.2 µM)	6.25 (≈ 17.2 µM)

Source: ChEMBL document CHEMBL1138614, “Synthesis and antibacterial activities of novel oxazolidinones having spiro[2,4]heptane moieties” (2009)
